Assay outcomes: PubChem BioAssay, The Scripps Research Institute Molecular Screening Center
Rows were chosen to be rich in hits. Some 2.7% of all compounds tested hit in one or more screens of this group.
mABHD4 FP = inhibitors of mouse ABHD4. Q8VD66. purified mABHD4, FP-Rh probe fluorescence polarization. inhibition, % at 8.92 µM. 370,000 tested, 0.54% active. AID 720543;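 active means inhibition exceeding the mean over every tested compound plus 3 SD, cut at about 30% in these data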;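 further: 0% = plate median of compound wells and 100% = S159A mutant with DMSO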
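Doses – 8.92 µM, single dose · Material – wild-type mouse ABHD4 protein · Replication – single well per compound (singlicate) · Measure – percent inhibition of probe binding, normalized to plate controls · Schedule – 45 min compound pre-incubation plus 60 min probe step, 25 °C · Detection – fluorescence polarization with parallel and perpendicular emission, 525/598 nm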
PRMT1 inh = PRMT1 (human) inhibition, primary screen | inhibition, % at 2.79 µM | Q99873 | recombinant PRMT1, activity-based probe fluorescence polarization | 370,000 tested, 1.3% active;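 active means inhibition above about 21% made by adding two undisclosed values, limit read from the data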
TCR-CD3 inh = inhibitors of human TCR-CD3 interaction | TAMRA-labeled TCR probe fluorescence, biochemical | inhibition, % at 9.4 µM | 360,000 tested, 0.37% active | AID 651800;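 further: recombinant mutant TCR 2C K166C tagged with TAMRA read by polarization; 0% = receptor in buffer alone and 100% = receptor with positive control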
HTRA1 inh = HTRA1 (human) protease inhibition; recombinant HTRA1, FP-rhodamine activity-based probe, fluorescence polarization; 340,000 tested, 0.5% active; inhibition, % at 5.96 µM; Q92743; in the data active means inhibition above about 36%;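 further: 0% = enzyme with DMSO and 100% = wells lacking enzyme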
SIAE primary = blocks human sialic acid acetylesterase; Q9HAT2; SIAE FP-Rh probe binding, fluorescence polarization; inhibition, % at 9.66 µM; 370,000 tested, 0.69% active; AID 1053197;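 active means inhibition above a cutoff: mean of compounds within the control limits plus 3 SD of those, cut at about 17% in these data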;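 further: 0% = plate median of compound wells and 100% = probe without SIAE protein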
Target sequence (Q9HAT2 whole entry, looked up): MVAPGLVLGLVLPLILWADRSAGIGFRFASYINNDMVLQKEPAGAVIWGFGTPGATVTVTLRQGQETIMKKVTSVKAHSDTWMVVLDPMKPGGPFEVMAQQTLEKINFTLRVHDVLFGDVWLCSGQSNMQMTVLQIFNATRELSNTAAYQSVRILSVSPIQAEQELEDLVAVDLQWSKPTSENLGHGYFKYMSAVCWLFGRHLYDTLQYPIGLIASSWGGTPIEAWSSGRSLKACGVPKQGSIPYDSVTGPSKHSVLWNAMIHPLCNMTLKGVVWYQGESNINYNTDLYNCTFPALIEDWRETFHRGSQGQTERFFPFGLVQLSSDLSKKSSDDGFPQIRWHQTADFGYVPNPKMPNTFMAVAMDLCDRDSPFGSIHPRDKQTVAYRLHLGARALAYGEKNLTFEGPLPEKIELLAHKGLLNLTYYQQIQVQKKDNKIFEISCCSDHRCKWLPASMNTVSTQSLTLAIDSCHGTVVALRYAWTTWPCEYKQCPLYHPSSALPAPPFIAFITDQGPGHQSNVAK
BSA TAMRA ctr = interferes with TAMRA-BSA probe, flagging TCR-CD3 hits; shares compounds with TCR-CD3 inh; TAMRA-labeled BSA probe fluorescence counterscreen; inhibition, % at 9.4 µM; 1,200 tested, 10% active; AID 652035; in the data active means inhibition above about 23%;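 further: 0% = buffer low control and 100% = reference high control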
TCR-CD3 inh conf = confirmation of human TCR-CD3 interaction inhibitors. shares compounds with TCR-CD3 inh. TAMRA-labeled TCR probe fluorescence binding assay. inhibition, % at 9.4 µM. 1,200 tested, 48% active
PRMT1 inh conf = PRMT1 (human) inhibition, FP confirmation | inhibition, % at 2.79 µM | shares compounds with PRMT1 inh | recombinant His-PRMT1, activity-based probe fluorescence polarization | 3,300 tested, 42% active;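 active means mean inhibition across replicates above the hit cutoff derived for the earlier primary screen, cut at about 22% in these data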
ABHD4 confirm = confirmation of mouse ABHD4 inhibitors; shares compounds with mABHD4 FP; purified mABHD4, FP-Rh probe fluorescence polarization; inhibition, % at 8.92 µM; 1,800 tested, 55% active; AID 720658;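 active means mean inhibition across replicates above the hit cutoff set in the primary screen, cut at about 30% in these data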;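 further: 0% = wild-type ABHD4 with DMSO and 100% = catalytically dead S159A mutant with DMSO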
SIAE inh conf = human SIAE inhibition, confirmation. 2,300 tested, 13% active. SIAE FP-Rh activity-based probe, fluorescence polarization. shares compounds with SIAE primary. inhibition, % at 9.66 µM. AID 1117263;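 active means mean inhibition of the replicates above the hit cutoff set in the primary screen, cut at about 17% in these data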;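 further: 0% = SIAE with DMSO and probe and 100% = probe without SIAE; inhibitors lower polarization as more probe stays unbound to SIAE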
The depositor's hits bear a star; x = no result given. Unless noted, no stated cut-off is given here; in the data, active means inhibition above about 19%; inactive means the rest.

SMILES	mABHD4 FP	PRMT1 inh	TCR-CD3 inh	HTRA1 inh	SIAE primary	BSA TAMRA ctr	TCR-CD3 inh conf	ABHD4 confirm	others
CCC(NC(=O)Nc1ccc(O)cc1)(C(F)(F)F)C(F)(F)F	61.9*	17.0	28.4*	28.3	11.9	3.9	1.7	27.8
Cc1cc2c(cc1S(=O)(=O)N1CCN(c3cccc(C)c3C)CC1)OCCN2C	128.9*	3.0	127.4*	-9.3	86.7*	-1.4	2.0	77.6*	SIAE inh conf=57.8*
C/C(=N\NC(=O)COc1cccc(C)c1)c1ccc2ccccc2c1O	48.9*	2.2	28.3*	13.4	-3.2	-14.3	15.6	45.9*
Cc1onc(-c2ccccc2Cl)c1C(=O)NCc1ccc2c(c1)cc(C)n2C	29.8*	1.3	34.1*	23.9	13.3	8.1	4.5	19.4
COc1cc([N+](=O)[O-])cc(/C=N/NC(=O)c2ccc(NC(=O)c3ccc(C)cc3)cc2)c1O	-6.2	-3.5	27.4*	7.7	18.1*	-5.4	45.2*	x	SIAE inh conf=11.5
O=C(COc1coc(CN2CCN(c3ccccc3)CC2)cc1=O)Nc1ccccc1	8.4	-1.1	-0.2	2.0	12.5	x	x	x
CC(C)(C)S(=O)(=O)N1C[C@@H]2CC(=O)C(CCO)=C2[C@H]1CCO	5.3	5.4	4.7	x	4.3	x	x	x
CCCCOc1ccc(C(=O)NC2CCCCN(C)C2=O)cc1 (centres undefined)	-5.2	-4.9	2.8	x	4.8	x	x	x
CCN(CC)c1cccc(OCC(=O)N(C)CCC#N)c1	63.5*	2.3	21.2*	22.9	-46.5	-69.9	-25.4	-52.7
O=C1C=CC(=O)c2c(O)c(N3CCN(CCO)CC3)c(Cl)c(O)c21	35.2*	51.9*	62.8*	35.0	9.9	9.8	38.8*	78.6*	PRMT1 inh conf=84.9*
COc1cccc2c(=O)c3c(oc12)CCCC3	4.5	1.7	-5.7	4.6	1.2	x	x	x
O=C1C=CC(=O)c2c(O)c(N3CCN(CCOCCO)CC3)c(Br)c(O)c21	46.4*	65.9*	75.3*	31.3	24.2*	1.2	48.3*	72.2*	PRMT1 inh conf=93.2*;SIAE inh conf=15.2
N#C/C(=C\c1cc(O)c(O)c(O)c1)C(N)=O	38.5*	58.6*	31.7*	17.9	0.1	-6.4	12.7	20.1
CSCCC(C(=O)NCc1ccccc1)n1c(C2CCN(C(C)=O)CC2)nc2ccccc21 (centres undefined)	-1.6	-3.8	-4.0	x	-12.1	x	x	x
O=C1NC(=S)S/C1=C\C=C\c1ccc([N+](=O)[O-])o1	41.6*	42.9*	31.7*	8.4	0.3	-1.4	28.7*	27.6	PRMT1 inh conf=28.1*
c1ccc(C2OC3c4cccc5cccc(c45)C3N2c2ccccc2)cc1 (centres undefined)	47.8*	24.5*	25.5*	3.4	2.4	7.2	2.6	-21.2
COCCN1CCCc2nc(-c3ccc(Br)cc3)ccc21	7.7	-0.9	4.5	x	4.2	x	x	x
CC1CC2=C(NC(=S)NC2c2cccc(F)c2)/C(=C/c2cccc(F)c2)C1 (centres undefined)	-5.0	13.7	2.2	-57.1	-5.2	x	x	x
O=C(COC(=O)c1c2c(nc3ccccc13)/C(=C/c1ccco1)CC2)NC1CCCC1	50.8*	34.6*	22.7*	59.9*	26.9*	-18.2	12.6	28.3	PRMT1 inh conf=27.8*
COc1ccc(-c2nc(NC(=O)c3ccco3)sc2C)cc1	-6.2	2.1	-1.6	-5.8	-1.3	x	x	x
CN1CCN(C(=O)C[C@@H]2CC[C@@H]3[C@H](COC[C@@H](O)CN3Cc3cccc(Cl)c3)O2)CC1	-0.2	-6.0	7.6	x	3.5	x	x	x
COc1ccc(C(=O)Nc2cc(Cl)c(Br)cc2C(=O)O)cc1	-42.4	-2.5	x	x	-28.5	x	x	x
Oc1ccc(C=Nc2ccc(N3CCOCC3)cc2)c(O)c1	27.1	3.5	-5.1	34.9	6.4	x	x	x
Nc1c(C(=O)NCC2CCCO2)sc2nc3c(c(-c4ccco4)c12)CC/C3=C\c1ccco1 (centres undefined)	31.6*	35.6*	38.9*	39.8*	22.8*	-4.2	24.1*	29.2	PRMT1 inh conf=47.4*;SIAE inh conf=15.9
O=C1C(=Cc2ccco2)CCC1=Cc1ccco1	30.5*	53.4*	45.4*	34.0	12.3	-6.5	17.2	6.4	PRMT1 inh conf=50.1*
SMILES	mABHD4 FP	PRMT1 inh	TCR-CD3 inh	HTRA1 inh	SIAE primary	BSA TAMRA ctr	TCR-CD3 inh conf	ABHD4 confirm	others
C=CCOC(=O)Nc1ccc(Cl)cc1NC(=O)OCC=C	-5.2	0.2	-4.6	-0.7	7.1	x	x	x
COc1cc([N+](=O)[O-])cc(/C=N/NC(=O)c2ccc(C)nc2)c1O	16.2	-2.3	18.2	11.5	-2.5	x	x	x
Clc1ccccc1N=Nc1ccccn1	41.0*	62.7*	27.6*	26.8	20.3*	8.1	12.9	5.2	SIAE inh conf=3.8
Cn1cnc(C(=O)NCc2ccc(CNC(=O)OC(C)(C)C)cc2)c1C(=O)NCc1ccc(CNC(=O)OC(C)(C)C)cc1	-48.1	0.5	-3.4	-36.2	-38.5	x	x	x
[O-][n+]1c2ccccc2[n+]([O-])c2cc(O)ccc21	31.2*	4.0	21.4*	27.9	10.3	10.5	22.1*	35.1*
CCCCN1C(=O)C(=O)N(CC(=O)c2cc(C)n(-c3cc(C)on3)c2C)C1=O	1.8	-7.4	4.3	-0.4	10.7	x	x	x
Oc1cc2c(cc1O)[C@H]1c3ccc(O)c(O)c3OC[C@@]1(O)C2	33.0*	43.0*	128.5*	23.7	-9.1	65.1*	115.5*	12.4	PRMT1 inh conf=38.2*
O=C(O)C1CCCC2CN3CCc4c([nH]c5ccccc45)C3C(O)C21 (centres undefined)	21.8	8.1	26.7*	12.2	19.3*	2.9	3.0	x	SIAE inh conf=-3.3
COc1ccc(OC)c(NC(=O)C2(C)CCN2C(=O)C2(c3ccc(Cl)cc3)CCC2)c1 (centres undefined)	-5.6	-1.4	1.7	x	-0.1	x	x	x
Cc1ccccc1N1CCN(c2ccccc2NC(=O)/C=C\C(=O)O)CC1	1.0	-1.5	0.6	6.6	0.7	x	x	x
COC(=O)N/N=C/c1cn(CC(C)COc2ccccc2)c2ccccc12 (centres undefined)	-0.7	0.1	1.6	-13.3	11.9	x	x	x
Nc1nc(-c2ccc(NC(=O)c3ccco3)cc2)cs1	-3.7	11.1	-11.6	-8.2	-14.7	x	x	x
O=c1c(O)c(-c2cc(O)c(O)c(O)c2)oc2cc(O)cc(O)c12	42.4*	53.9*	28.7*	17.1	56.4*	-9.5	45.0*	48.1*
O=C(O)c1cccc2c1C(=O)c1ccccc1-2	-0.7	-2.7	1.3	1.0	-2.9	x	x	x
